Measured values published in ChEMBL document CHEMBL1782007, “Cytotoxic and NF-κB inhibitory constituents of the stems of Cratoxylum cochinchinense and their semisynthetic analogues” (J Nat Prod, 2011).
Calls of active or inactive are those of the source. No cut-off for these calls is given here.

Tests used:
HT-29 [1] = assay: Cytotoxicity against human HT-29 cells after 3 days by sulforhodamine B assay; format: functional; conditions: HT-29, 72 h, read-out: ED50 (the source's name)
How it was run: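 Trypsinized HT-29 cells seeded in 96-well plates and exposed to serial DMSO dilutions, with a DMSO negative control and a paclitaxel positive control. Incubated 3 days at 37 °C, 5% CO2, then fixed, stained with sulforhodamine B, lysed in tris base and read at 515 nm. ED50 from nonlinear regression. Run in triplicate, two independent experiments.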

Transcription factor p65 = Transcription factor p65 (Homo sapiens, UniProt Q04206); assay: Inhibition of NFkappa p65 in nuclear extract of human HeLa cells assessed as blockade of NFkappa p65 binding to biotinylated-consesus sequence by ELISA; format: cell-free
Sequence of Transcription factor p65 (Q04206 whole entry): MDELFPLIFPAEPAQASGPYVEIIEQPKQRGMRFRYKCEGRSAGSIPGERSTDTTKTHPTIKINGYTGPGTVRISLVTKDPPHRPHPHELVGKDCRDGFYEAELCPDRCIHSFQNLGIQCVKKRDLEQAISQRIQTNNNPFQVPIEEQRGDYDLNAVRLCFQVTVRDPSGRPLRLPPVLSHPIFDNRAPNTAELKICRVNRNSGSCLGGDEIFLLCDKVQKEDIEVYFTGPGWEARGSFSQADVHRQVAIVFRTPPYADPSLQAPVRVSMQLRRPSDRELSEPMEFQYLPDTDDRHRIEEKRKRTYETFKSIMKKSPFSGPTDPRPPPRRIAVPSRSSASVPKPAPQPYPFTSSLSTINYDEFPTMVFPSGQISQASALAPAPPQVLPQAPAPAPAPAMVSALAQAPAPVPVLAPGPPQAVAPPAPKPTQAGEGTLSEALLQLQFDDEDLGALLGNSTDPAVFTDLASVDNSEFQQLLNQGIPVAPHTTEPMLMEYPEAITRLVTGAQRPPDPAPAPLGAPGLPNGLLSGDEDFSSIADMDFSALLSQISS

HT-29 [2] = assay: Effect on mitochondrial membrane potential in human HT-29 cells after 2 hrs using JC-1 staining by fluorescence assay; format: functional, cell-based; conditions: HT-29, 2 h
MDA-MB-435 = assay: Antitumor activity against human MDA-MB-435 cells at 20 mg/kg, ip by in-vivo hallow fiber model; format: functional, organism-based; design: dose 20 mg/kg
MCF7 = assay: Antitumor activity against human MCF7 cells at 20 mg/kg, ip by in-vivo hallow fiber model; format: functional, organism-based; design: dose 20 mg/kg
HT-29 [3] = assay: Antitumor activity against human HT-29 cells at 20 mg/kg, ip by in-vivo hallow fiber model; format: functional, organism-based; design: dose 20 mg/kg

Compound | IC50 (Transcription factor p65) [µM] | IC50 (HT-29 [2]) [µM] | EC50 (HT-29 [1]) [µM] | inhibition (MDA-MB-435) | inhibition (MCF7) | inhibition (HT-29 [3])
COc1c(O)cc2oc3cc(O)c(CC=C(C)C)c(O)c3c(=O)c2c1CC=C(C)C [MANGOSTIN] | > 10 | 0.2 | 4.1 | – | – | –
CC(C)=CC[C@]12OC(C)(C)[C@H]3C[C@H](C=C4C(=O)c5c(O)cc(O)cc5O[C@@]431)C2=O [COCHINCHINOXANTHONE] | > 10 | 3.3 | 5.8 | – | – | –
CC(C)=CCc1c(O)cc2oc3cc(O)c(O)c(CC=C(C)C)c3c(=O)c2c1O | – | > 10 | 4 | – | – | –
CC(=O)O[C@H]1C(=O)[C@@]2(C)[C@H]([C@H](OC(=O)c3ccccc3)[C@]3(O)C[C@H](OC(=O)[C@H](O)[C@@H](NC(=O)c4ccccc4)c4ccccc4)C(C)=C1C3(C)C)[C@]1(OC(C)=O)CO[C@@H]1C[C@@H]2O [PACLITAXEL] | – | – | 0.0001 | – | – | –
COc1c(O)cc2oc3cc(O)c4c(c3c(=O)c2c1CCC(C)(C)O)OC(C)(C)CC4 | – | > 10 | > 10 | – | – | –
COc1c(O)cc2oc3cc4c(c(O)c3c(=O)c2c1CCC(C)(C)OC=O)CCC(C)(C)O4 | – | > 10 | 4.4 | – | – | –
COc1c(OC(C)=O)cc2oc3cc(OC(C)=O)c(CC=C(C)C)c(O)c3c(=O)c2c1CC=C(C)C | > 10 | 1.8 | 1 | inactive | inactive | inactive
COc1cc2oc3cc(OC)c(OC)c(CC=C(C)C)c3c(=O)c2c(O)c1CC=C(C)C | > 10 | 0.9 | > 10 | – | – | –
COc1c(O)cc2oc3cc4c(c(O)c3c(=O)c2c1CCC(C)(C)O)CCC(C)(C)O4 | – | > 10 | 4.4 | – | – | –
COc1c(OC(C)=O)cc2oc3cc(OC(C)=O)c(CC=C(C)C)c(OC(C)=O)c3c(=O)c2c1CC=C(C)C | > 10 | – | 6 | – | – | –
CC(C)=CCC/C(C)=C/Cc1c(O)c2c(c3c(=O)c4cc(O)ccc4oc13)OC(C)(C)[C@@H](O)C2 [COCHINENSOXANTHONE] | – | – | > 10 | – | – | –
COc1c(OC(=O)c2ccccc2)cc2oc3cc(O)c(CC=C(C)C)c(O)c3c(=O)c2c1CC=C(C)C | > 10 | > 10 | 1.9 | – | – | –

Further lines, with some results ahead:

IC50 (Transcription factor p65) [µM] | IC50 (HT-29 [2]) [µM] | Compound | EC50 (HT-29 [1]) [µM] | inhibition (MDA-MB-435) | inhibition (MCF7) | inhibition (HT-29 [3])
> 10 | – | COc1c(O)cc2oc3cc(OC(C)=O)c(CC=C(C)C)c(O)c3c(=O)c2c1CC=C(C)C | 8.8 | – | – | –
> 10 | – | COc1ccc2oc3c(C/C=C(\C)CCC=C(C)C)c(OC)c(CC=C(C)C)c(O)c3c(=O)c2c1 | > 10 | – | – | –
> 10 | 1.4 | COc1cc2oc3c(C)c(OC)c(CC=C(C)C)c(O)c3c(=O)c2c(CC=C(C)C)c1OC | > 10 | – | – | –
> 10 | > 10 | COc1ccc2oc3c(C/C=C(\C)CCC=C(C)C)c(O)c(CC=C(C)C)c(O)c3c(=O)c2c1 | – | – | – | –
> 10 | > 10 | CC(C)=CCC/C(C)=C/Cc1c(O)c(CC=C(C)C)c(O)c2c(=O)c3cc(O)ccc3oc12 [COCHINCHINONE A] | > 10 | – | – | –
2.9 | – | CC(C)=CCc1c(O)c(CC=C(C)C)c2oc3ccc(O)cc3c(=O)c2c1O | > 10 | – | – | –
> 10 | > 10 | CC(C)=CCC/C(C)=C/Cc1c(O)c(CC=C(C)C)c(O)c2c(=O)c3cc(OC(=O)c4ccccc4)ccc3oc12 | – | – | – | –
> 10 | – | CC(=O)Oc1ccc2oc3c(C/C=C(\C)CCC=C(C)C)c(OC(C)=O)c(CC=C(C)C)c(O)c3c(=O)c2c1 | > 10 | – | – | –
